Measured values: ChEMBL document CHEMBL5126676, “Identification of Inhibitors of the Schistosoma mansoni VKR2 Kinase Domain” (ACS Med Chem Lett, 2022)
Active and inactive are the calls of the source. The calls are words filed in the database; no cut-off is given here.

How the values were obtained:
Venus kinase receptor 2 [1] = biological target: T1, Venus kinase receptor 2 (Schistosoma mansoni, UniProt D5JEH1); experiment: Binding affinity to Schistosoma mansoni N-terminal His6-tagged full-length VKR2 kinase domain expressed in baculovirus infected Sf9 insect cells in presence of ATPgammaS by SPR analysis
T1 sequence (D5JEH1 whole entry, the tested form may be a part): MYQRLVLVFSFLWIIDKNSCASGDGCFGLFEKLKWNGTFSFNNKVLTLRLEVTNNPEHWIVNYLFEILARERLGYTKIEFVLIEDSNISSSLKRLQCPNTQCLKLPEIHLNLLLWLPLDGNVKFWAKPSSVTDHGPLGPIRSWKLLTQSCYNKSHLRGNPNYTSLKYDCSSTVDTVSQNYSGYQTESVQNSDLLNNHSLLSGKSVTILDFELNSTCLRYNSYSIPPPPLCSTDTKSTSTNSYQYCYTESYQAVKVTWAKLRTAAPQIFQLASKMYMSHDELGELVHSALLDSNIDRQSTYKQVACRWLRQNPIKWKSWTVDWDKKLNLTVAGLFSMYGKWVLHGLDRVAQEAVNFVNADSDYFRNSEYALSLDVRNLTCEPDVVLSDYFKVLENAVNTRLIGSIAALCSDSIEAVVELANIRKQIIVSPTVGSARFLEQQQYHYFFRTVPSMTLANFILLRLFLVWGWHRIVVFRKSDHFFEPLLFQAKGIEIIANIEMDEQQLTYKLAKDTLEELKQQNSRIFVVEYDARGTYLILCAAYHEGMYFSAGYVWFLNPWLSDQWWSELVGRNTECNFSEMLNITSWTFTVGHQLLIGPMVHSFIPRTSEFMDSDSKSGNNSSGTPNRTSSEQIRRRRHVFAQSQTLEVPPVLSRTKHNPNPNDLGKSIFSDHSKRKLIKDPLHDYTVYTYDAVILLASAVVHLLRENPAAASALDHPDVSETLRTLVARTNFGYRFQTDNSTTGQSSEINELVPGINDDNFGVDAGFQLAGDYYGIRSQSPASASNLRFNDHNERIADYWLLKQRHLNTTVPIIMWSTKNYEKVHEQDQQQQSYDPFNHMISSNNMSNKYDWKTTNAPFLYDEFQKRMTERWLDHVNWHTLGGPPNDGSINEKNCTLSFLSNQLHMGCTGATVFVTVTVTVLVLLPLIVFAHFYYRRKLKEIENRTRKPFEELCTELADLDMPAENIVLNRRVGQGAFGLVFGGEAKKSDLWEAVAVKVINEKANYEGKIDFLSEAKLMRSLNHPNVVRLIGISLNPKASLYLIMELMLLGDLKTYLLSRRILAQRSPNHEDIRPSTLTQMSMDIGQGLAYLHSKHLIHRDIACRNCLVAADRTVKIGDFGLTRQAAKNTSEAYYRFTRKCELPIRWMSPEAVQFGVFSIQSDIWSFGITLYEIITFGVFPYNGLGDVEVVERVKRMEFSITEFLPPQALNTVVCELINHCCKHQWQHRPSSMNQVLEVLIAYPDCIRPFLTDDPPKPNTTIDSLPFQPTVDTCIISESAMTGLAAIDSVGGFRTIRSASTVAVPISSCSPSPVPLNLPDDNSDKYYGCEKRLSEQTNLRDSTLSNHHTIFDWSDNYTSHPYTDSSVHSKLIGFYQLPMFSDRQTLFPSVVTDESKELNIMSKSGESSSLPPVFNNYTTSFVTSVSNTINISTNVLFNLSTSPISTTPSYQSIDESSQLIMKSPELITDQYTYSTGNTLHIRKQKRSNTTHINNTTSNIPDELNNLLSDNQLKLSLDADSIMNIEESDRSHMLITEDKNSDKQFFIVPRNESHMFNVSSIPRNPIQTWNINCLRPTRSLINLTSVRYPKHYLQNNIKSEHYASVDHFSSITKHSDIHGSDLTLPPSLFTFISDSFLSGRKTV

Venus kinase receptor 2 [2] = biological target: T1, Venus kinase receptor 2; experiment: Inhibition of Schistosoma mansoni N-terminal His6-tagged full-length VKR2 kinase domain expressed in baculovirus infected Sf9 insect cells assessed as reduction in autophosphorylation measured after 30 mins in presence of ATP by ADP-glo kinase assay
Procedure, shortened: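 Autophosphorylation of the SmVKR2 kinase domain, used as the read-out because no substrate is known, with 10 μM ATP. Concentration–response curves were run in triplicate, and IC50 was fitted from them; the paper plots mean ± SD.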

Schistosoma mansoni [3] = experiment: Antischistosomal activity against adult Schistosoma mansoni assessed as damage to the tegument by measuring blebbing at 10 uM measured after 24 hrs by inverted microscopy; format: functional, organism-based
Procedure, shortened: (§1)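 Adult S. mansoni worms exposed ex vivo to 10 μM compound. Observed at 2, 5 and 24 h and scored with an observation-based severity system. Descriptors recorded: degenerating, uncoordinated, slow, on sides (no adherence to the well floor by oral or ventral sucker), and tegument blebs. Three to five biological singleton assays.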

Schistosoma mansoni [4] = experiment: Antischistosomal activity against adult Schistosoma mansoni assessed as reduction in worm motility at 10 uM by worm assay; format: functional, organism-based; settings: time 2-24 hrs, TDE = time-dependent effect
Procedure, shortened: (§2)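 Ex vivo adult S. mansoni were incubated with 10 μM compound. Average worm motility per well was recorded by WormAssay over time at 2, 5 and 24 h. Three to five biological assays. Significance was tested by two-tailed Student's t-test.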

Schistosoma mansoni [5] = experiment: Antischistosomal activity against adult Schistosoma mansoni assessed as loss of worm ability to adhere to well floor at 10 uM measured after 2 hrs by inverted microscopy; format: functional, organism-based; procedure, shortened: as §1
Schistosoma mansoni [6] = experiment: Antischistosomal activity against adult Schistosoma mansoni assessed as damage to the tegument by measuring bubbling at 10 uM measured after 24 hrs by inverted microscopy; format: functional, organism-based; procedure, shortened: as §1
Schistosoma mansoni [7] = experiment: Antischistosomal activity against adult Schistosoma mansoni assessed as reduction in worm motility at 10 uM measured after 2 hrs by inverted microscopy; format: functional, organism-based; procedure, shortened: as §1
Schistosoma mansoni [8] = experiment: Antischistosomal activity against adult Schistosoma mansoni assessed as worm degeneration at 10 uM measured after 24 hrs by inverted microscopy; format: functional, organism-based; procedure, shortened: as §1
Schistosoma mansoni [9] = experiment: Antischistosomal activity against adult Schistosoma mansoni assessed as reduction in worm motility at 10 uM measured after 2 to 24 hrs by worm assay; format: functional, organism-based; settings: time 2-24 hrs; procedure, shortened: as §2
Schistosoma mansoni [10] = experiment: Antischistosomal activity against adult Schistosoma mansoni assessed as reduction in worm movement at 10 uM measured after 2 to 24 hrs by inverted microscopy; format: functional, organism-based; settings: time 2-24 hrs; procedure, shortened: as §1

CNC(=O)c1ccccc1Nc1nc(Nc2cccc(CS(C)(=O)=O)c2)ncc1C
Kd (Venus kinase receptor 2 [1]): 0.44 µM | IC50 (Venus kinase receptor 2 [2]): 6.47 µM

Cc1n[nH]c2cc(Nc3ccnc(Nc4cccc(CN5CCOCC5)c4)n3)ccc12
Kd (Venus kinase receptor 2 [1]): 39 µM

Cc1cccc(Nc2nc(NCCN)ncc2C(N)=O)c1
Kd (Venus kinase receptor 2 [1]): 4.5 µM

Nc1nc(N)c2nc(-c3ccccc3)[nH]c2n1
Kd (Venus kinase receptor 2 [1]): 82 µM

CS(=O)(=O)Nc1ccc(-c2ccnc3[nH]ccc23)cc1
Kd (Venus kinase receptor 2 [1]): 7.8 µM

NC(=O)Nc1sc(-c2ccc(F)cc2)cc1C(N)=O
Kd (Venus kinase receptor 2 [1]): 16 µM

Nc1n[nH]c2cnc(-c3ccccc3)cc12
Kd (Venus kinase receptor 2 [1]): 47 µM

CC(C)Oc1ccc2c(-c3ccnc(Nc4ccc(N5CCN(C)CC5)cc4)n3)cnn2n1
Activity (Schistosoma mansoni [3]): Active | Kd (Venus kinase receptor 2 [1]): 3.4 µM | Activity (Schistosoma mansoni [4]): Tde | Activity (Schistosoma mansoni [5]): Active | Activity (Schistosoma mansoni [6]): Active | Activity (Schistosoma mansoni [7]): Active | Activity (Schistosoma mansoni [8]): Active | IC50 (Venus kinase receptor 2 [2]): 20.1 µM

NCCNS(=O)(=O)c1ccc(-c2ccnc3[nH]ccc23)cc1
Kd (Venus kinase receptor 2 [1]): 2.53 µM

Cc1cccc(Nc2nc(N[C@H]3CCCC[C@H]3N)ncc2C(N)=O)c1
Kd (Venus kinase receptor 2 [1]): 1.96 µM | Activity (Schistosoma mansoni [9]): Active | Activity (Schistosoma mansoni [10]): Active | IC50 (Venus kinase receptor 2 [2]): 5.69 µM

O=C(Nc1n[nH]c2cnc(-c3ccc(O)cc3)cc12)C1CC1
Kd (Venus kinase receptor 2 [1]): 170 µM | Activity (Schistosoma mansoni [9]): Active | Activity (Schistosoma mansoni [10]): Active

CN(C)CCNS(=O)(=O)c1ccc(-c2ccnc3[nH]ccc23)cc1
Kd (Venus kinase receptor 2 [1]): 8.2 µM
